Laboratory results as given in ChEMBL document CHEMBL1153967, “Discovery of substituted 4-anilino-2-arylpyrimidines as a new series of apoptosis inducers using a cell- and caspase-based high throughput screening assay. 2. Structure-activity relationships of the 2-aryl group” (Bioorg Med Chem Lett, 2009).
Activity calls are given as the source filed them. The calls are words filed in the database; no cut-off is given here.

How the values were obtained:
[1] = system: SNU-398; test: Induction of apoptosis in human SNU398 cells assessed as caspase activation after 48 hrs by HTS assay; type: functional, cell-based; settings: SNU-398, 48 h
Procedure, shortened: (§1)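 Cell-based caspase-3 activation HTS read with a proprietary fluorescent caspase-3 substrate in T47D, HCT116 and SNU398 cells. Compounds applied for 48 h, highest level 10 µM. EC50 reported as mean ± SEM of three or more experiments.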

[2] = system: T47D; test: Induction of apoptosis in human T47D cells assessed as caspase activation after 48 hrs by HTS assay; type: functional, cell-based; procedure, shortened: as §1
[3] = system: HCT-116; test: Induction of apoptosis in human HCT116 cells assessed as caspase activation after 48 hrs by HTS assay; type: functional, cell-based; settings: HCT-116, 48 h; procedure, shortened: as §1
[4] = system: T47D; test: Growth inhibition of human T47D cells after 48 hrs; type: functional
Procedure, shortened: (§2)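 96-well growth-inhibition (GI50) format, run in parallel in T47D breast, HCT116 colon and SNU398 hepatocellular carcinoma cells.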

[5] = system: SNU-398; test: Growth inhibition of human SNU398 cells after 48 hrs; type: functional; settings: SNU-398, 48 h; procedure, shortened: as §2
[6] = system: HCT-116; test: Growth inhibition of human HCT116 cells after 48 hrs; type: functional; settings: HCT-116, 48 h; procedure, shortened: as §2
[7] = Inhibition of tubulin polymerization up to 50 uM
[8] = system: T47D; test: Induction of apoptosis in human T47D cells assessed as accumulation at G1 phase at 0.05 uM after 24 hrs by flow cytometry analysis; type: functional
Procedure, shortened: (§3)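 T47D cells treated at 0.05 µM for 24 h or 48 h at 37 °C alongside untreated controls. Cells stained with propidium iodide and analysed by flow cytometry. Percentages in sub-G1, G1, S and G2/M read from DNA-content histograms.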

[9] = system: T47D; test: Induction of apoptosis in human T47D cells assessed as accumulation at G2/M phase at 0.05 uM after 48 hrs by flow cytometry analysis; type: functional; procedure, shortened: as §3
[10] = system: T47D; test: Induction of apoptosis in human T47D cells assessed as accumulation at subG1 phase at 0.05 uM after 24 hrs by flow cytometry analysis; type: functional; procedure, shortened: as §3
[11] = system: T47D; test: Induction of apoptosis in human T47D cells assessed as accumulation at S phase at 0.05 uM after 48 hrs by flow cytometry analysis; type: functional; procedure, shortened: as §3
[12] = system: T47D; test: Induction of apoptosis in human T47D cells assessed as accumulation at G1 phase at 0.05 uM after 48 hrs by flow cytometry analysis; type: functional; procedure, shortened: as §3
[13] = system: T47D; test: Induction of apoptosis in human T47D cells assessed as accumulation at S phase at 0.05 uM after 24 hrs by flow cytometry analysis; type: functional; procedure, shortened: as §3
[14] = system: T47D; test: Induction of apoptosis in human T47D cells assessed as accumulation at G2/M phase at 0.05 uM after 24 hrs by flow cytometry analysis; type: functional; procedure, shortened: as §3
[15] = system: T47D; test: Induction of apoptosis in human T47D cells assessed as accumulation at subG1 phase at 0.05 uM after 48 hrs by flow cytometry analysis; type: functional; procedure, shortened: as §3
[16] = Inhibition of tubulin polymerization

| Structure (SMILES) | EC50 [1] [nM] | EC50 [2] [nM] | EC50 [3] [nM] | other results |
| --- | --- | --- | --- | --- |
| COc1cc(Nc2cc(C(F)(F)F)nc(-c3cnccn3)n2)cc(OC)c1 | > 10000 | 130 | > 10000 | – |
| Cc1ccc(O)cc1Nc1cc(C(F)(F)F)nc(-c2cnccn2)n1 | > 10000 | 190 | > 10000 | – |
| Cc1ccc(O)cc1Nc1cc(C(F)(F)F)nc(-c2ccncc2)n1 | – | 48 | 2000 | – |
| COc1ccc(Cl)c(Nc2cc(C(F)(F)F)nc(-c3c(Cl)cncc3Cl)n2)c1 | > 10000 | > 10000 | > 10000 | – |
| COc1ccc(Cl)c(Nc2cc(C)nc(N3CCOCC3)n2)c1 | > 10000 | > 10000 | > 10000 | – |
| Oc1ccc(Cl)c(Nc2cc(C(F)(F)F)nc(-c3ccncc3)n2)c1 | – | 77 | 1100 | – |
| COc1ccc(OC)c(Nc2cc(C(F)(F)F)nc(-c3cnccn3)n2)c1 | 280 | 48 | 410 | – |
| COc1ccc(OC)c(Nc2nc(-c3ccccn3)ncc2OC)c1 | > 10000 | > 10000 | > 10000 | – |
| Cc1ccc(C)c(Nc2cc(C(F)(F)F)nc(-c3ccncc3)n2)c1 | – | 120 | 610 | – |
| COc1ccc(OC)c(Nc2cc(C(F)(F)F)nc(-c3ccccn3)n2)c1 | 110 | 18 | 190 | – |
| COc1cccc(Nc2cc(C(F)(F)F)nc(C3CCCCN3)n2)c1 (stereo not drawn) | > 10000 | > 10000 | > 10000 | – |
| COc1ccc(OC)c(Nc2cc(-c3ccccn3)nc(-c3ccccn3)n2)c1 | 160 | 420 | 330 | GI50 [4]: 240 nM; GI50 [5]: 410 nM; GI50 [6]: 130 nM |
| COc1ccc(C)c(Nc2cc(C(F)(F)F)nc(-c3ccncc3)n2)c1 | – | 25 | 120 | – |
| COc1cccc(Nc2nc(-c3ccccn3)ncc2OC)c1 | > 10000 | > 10000 | > 10000 | – |
| COc1ccc(Cl)c(Nc2cc(C(F)(F)F)nc(-c3ccncc3)n2)c1 | – | 100 | 960 | – |
| COc1ccc(N2CCCCC2)c(Nc2cc(C(F)(F)F)nc(-c3cccnc3)n2)c1 | > 10000 | > 10000 | > 10000 | – |
| COc1ccc(C)cc1Nc1cc(C(F)(F)F)nc(-c2ccncc2)n1 | – | 76 | 160 | – |
| COc1cc(Nc2cc(C(F)(F)F)nc(-c3ccncc3)n2)cc(OC)c1 | – | 34 | 240 | GI50 [4]: 36 nM; GI50 [5]: 270 nM; GI50 [6]: 270 nM |
| Oc1ccc(Cl)c(Nc2cc(C(F)(F)F)nc(-c3cnccn3)n2)c1 | > 10000 | 560 | > 10000 | – |

Continued, in another order:

| EC50 [1] [nM] | EC50 [2] [nM] | EC50 [3] [nM] | Structure (SMILES) | other results |
| --- | --- | --- | --- | --- |
| 5500 | 87 | > 10000 | Cc1ccc(O)cc1Nc1cc(C(F)(F)F)nc(-c2cccnc2)n1 | – |
| 130 | 96 | 130 | COc1ccc(C)cc1Nc1cc(C(F)(F)F)nc(-c2cccnc2)n1 | – |
| 440 | 360 | 610 | COc1ccc(Cl)cc1Nc1cc(C(F)(F)F)nc(-c2cccnc2)n1 | – |
| > 10000 | 230 | > 10000 | Oc1ccc(Cl)c(Nc2cc(C(F)(F)F)nc(-c3cccnc3)n2)c1 | – |
| 820 | 140 | 930 | COc1ccc(Cl)c(Nc2cc(C(F)(F)F)nc(-c3cccnc3)n2)c1 | – |
| > 10000 | 970 | > 10000 | Oc1cccc(Nc2cc(C(F)(F)F)nc(-c3cccnc3)n2)c1 | – |
| > 10000 | > 10000 | > 10000 | COc1ccc(Nc2cc(C(F)(F)F)nc(-c3cccnc3)n2)cc1 | – |
| > 10000 | > 10000 | > 10000 | COc1ccc(Nc2cc(C(F)(F)F)nc(-c3ccncc3)n2)cc1 | – |
| 1400 | 82 | 2900 | COc1cc(Nc2cc(C(F)(F)F)nc(-c3cccnc3)n2)cc(OC)c1 | GI50 [4]: 61 nM; GI50 [5]: 1000 nM; GI50 [6]: 1300 nM |
| 3700 | 360 | 6000 | COc1cccc(Nc2cc(C(F)(F)F)nc(-c3ccccn3)n2)c1 | – |
| > 10000 | 340 | > 10000 | COc1cccc(Nc2cc(C(F)(F)F)nc(-c3cccnc3)n2)c1 | GI50 [4]: 94 nM; GI50 [5]: 6400 nM; GI50 [6]: > 10000 nM; Activity [7]: inactive |
| > 10000 | > 10000 | > 10000 | FC(F)(F)c1cc(Nc2cccc(Cl)c2)nc(-c2cccnc2)n1 | – |
| > 10000 | > 10000 | > 10000 | FC(F)(F)c1cc(Nc2cccc(-c3ccccc3)c2)nc(-c2cccnc2)n1 | – |
| > 10000 | 1300 | > 10000 | COc1cccc(Nc2cc(C(F)(F)F)nc(-c3ccncc3)n2)c1 | – |
| > 10000 | > 10000 | > 10000 | COc1cccc(Nc2cc(C(F)(F)F)nc(-c3ccccc3)n2)c1 | – |
| 130 | 24 | 170 | COc1ccc(OC)c(Nc2cc(C(F)(F)F)nc(-c3cccnc3)n2)c1 | Activity [8]: 32%; Activity [9]: 43%; Activity [10]: 7%; GI50 [4]: 95 nM; Activity [11]: 7%; GI50 [5]: 68 nM; GI50 [6]: 180 nM; Activity [12]: 31%; Activity [13]: 6%; Activity [14]: 53%; Activity [15]: 19%; IC50 [16]: 500 nM |
| 5000 | 1500 | 3300 | COc1ccc(Oc2ccccc2)cc1Nc1cc(C(F)(F)F)nc(-c2cccnc2)n1 | – |
| – | 680 | 3100 | Oc1cccc(Nc2cc(C(F)(F)F)nc(-c3ccncc3)n2)c1 | – |
